Experimental data reported in ChEMBL document CHEMBL1126755, “Anticonvulsant activities of some arylsemicarbazones displaying potent oral activity in the maximal electroshock screen in rats accompanied by high protection indices” (J Med Chem, 1993).

Tests used:
[1] = Neurotoxicity was determined, 1 hr after oral dosing in rat.; type: toxicity, organism-based; details: in vivo
How it was run: (§1)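 Oral dosing in rats, with MES protection or neurotoxicity assessed at the stated time. ED50 or TD50 (mg/kg) given with 95% CI, slope and SE. Testing done by NINDS under its reported procedures.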

[2] = Protective index is the ratio of TD50 and ED50 in maximal electroshock anticonvulsant screen test; type: functional
How it was run: (§2)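 Protection index is TD50/ED50, taken from intraperitoneal mouse data for the MES and scPTZ screens respectively, or from oral rat MES data.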

[3] = Protective index is the ratio of TD50 and ED50 in subcutaneous pentylenetetrazole screen test; type: functional; how it was run: as §2
Rattus norvegicus [4] = test: Effective dose for protection against seizures induced in the maximal electroshock anticonvulsant screen test 1 hr after oral dosing in rat; type: functional; how it was run: as §1
Mus musculus [5] = test: Effective dose for protection against seizures induced in the maximal electroshock anticonvulsant screen test after intraperitoneal injection in mice; type: functional; details: ip
How it was run: (§3)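 Mice received compound intraperitoneally, with quantitative evaluation in the MES, scPTZ and neurotoxicity screens at the tabulated time. ED50 or TD50 (mg/kg) reported with 95% CI, slope and SE. Testing done by NINDS under its reported procedures.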

[6] = Protective index is the ratio of TD50 in neurotoxicity screen test and ED50 in MES screen test
[7] = Neurotoxicity was determined, 0.25 hr after intraperitoneal injection in mice.; type: toxicity, organism-based; details: mouse, in vivo, ip; how it was run: as §3
Mus musculus [8] = test: Effective dose for protection against seizures induced in the subcutaneous pentylenetetrazole screen test in mice; type: functional; details: sc; how it was run: as §3
Mus musculus [9] = test: Ability to prevent seizures induced by subcutaneous injection of bicuculline, after 0.25 hr in mice; type: functional; details: sc
How it was run: (§4)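 Mice dosed intraperitoneally at various doses, then bicuculline 2.7 mg/kg given subcutaneously and protection noted. ED50 with 95% CI, slope and SE obtained using eight animals per dose; otherwise two, seven or eight mice per dose. Screening run by NINDS per its reported procedures.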

Mus musculus [10] = test: Ability to prevent seizures induced by subcutaneous injection of picrotoxin, after 0.25 hr in mice; type: functional; details: sc
How it was run: (§5)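 Mice received various intraperitoneal doses of compound, then subcutaneous picrotoxin at 2.5 mg/kg. Protection from seizures was scored. ED50 values use eight mice per dose and are given with 95% CI, slope and SE.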

Rattus norvegicus [11] = test: Ability to protect against seizures induced in the maximal electro shock (MES) screen,test1 hr after oral dosing in rat.; type: functional; how it was run: as §1
[12] = Neurotoxicity was determined, 1 hr after oral dosing in rat; type: toxicity, organism-based; details: in vivo; how it was run: as §1
[13] = Toxic dose determined as neurotoxicity, 0.25 hr after intraperitoneal injection in mice; type: toxicity, organism-based; details: mouse, in vivo, ip
How it was run: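 Mice received the compound by intraperitoneal injection, with the NINDS programme running the test by its reported procedures. Neurotoxicity was assessed at set times after dosing. TD50 is given in mg/kg with 95% CI, slope and SE.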

[14] = Toxic dose determined neurotoxicity, 1 hr after oral dosing in rat; type: toxicity, organism-based; details: in vivo
How it was run: (§6)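 Rats were dosed orally, with the NINDS programme running the tests by its reported procedures. MES protection (ED50) and neurotoxicity (TD50) were measured at timed intervals after dosing. Each value is given as a dose-response ED50 or TD50 in mg/kg with 95% CI, slope and SE.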

Rattus norvegicus [15] = test: Ability to protect against seizures induced in the maximal electro shock (MES) screen test 1 hr after oral dosing in rat; type: functional; how it was run: as §6
Rattus norvegicus [16] = test: Neurotoxicity was determined, of 0.25, 0.5, 1, 2 and 4 h, after 300 mg/kg oral dosing in rat.; type: toxicity, organism-based; set-up: dose 300 mg/kg, route oral; details: in vivo
How it was run: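 Rats given 300 mg/kg orally and checked for neurotoxicity 0.25, 0.5, 1, 2 and 4 h later, using two animals per time point. Testing done by NINDS.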

Mus musculus [17] = test: Ability to prevent seizures induced by subcutaneous injection of bicuculline, after 4 hr in mice; type: functional; details: sc; how it was run: as §4
Mus musculus [18] = test: Ability to prevent seizures induced by subcutaneous injection of picrotoxin, after 1 hr in mice; type: functional; details: sc; how it was run: as §5
[19] = Toxic dose determined as neurotoxicity, 0.25 hr after intraperitoneal injection in mice.; type: toxicity, organism-based; details: mouse, in vivo, ip; how it was run: as §3
[20] = Toxic dose determined as neurotoxicity, 1 h after oral dosing in rat; type: toxicity, organism-based; details: in vivo; how it was run: as §1
Mus musculus [21] = test: Ability to prevent seizures induced by subcutaneous injection of bicuculline, after 1 hr in mice; type: functional; details: sc; how it was run: as §4

Row | SMILES | TD50 at 1 h [1] [mg/kg] | Ratio [2] | Ratio [3] | ED50 (Rattus norvegicus [4]) [mg/kg] | ED50 (Mus musculus [5]) [mg/kg] | Ratio [6] | TD50 at 0.25 h [7] [mg/kg] | ED50 (Mus musculus [8]) [mg/kg] | ED50 (Mus musculus [9]) [mg/kg] | ED50 (Mus musculus [10]) [mg/kg] | other results
1 | CCCC/C(=N\NC(N)=O)c1ccccc1 [PHENYL(BUTYL)SEMICARBAZONE] | > 500 | 1.81 | 0.97 | 59.5 | 58.3 | > 8.41 | 106 | 108 | – | – | –
2 | NC(=O)N/N=C/CCc1ccccc1 [PHENYLETHYLSEMICARBAZONE] | 334 | 1.54 | 0.92 | 36.4 | 47 | 9.16 | 72.3 | 78.6 | > 120 | – | –
3 | NC(=O)NN=C(c1ccccc1)c1ccccc1 [DIPHENYLSEMICARBAZONE] | 235 | 1.91 | 1.18 | 22.9 | 47 | 10.3 | 89.7 | 76.2 | > 100 | – | –
4 | NC(=O)N/N=C/Cc1ccccc1 [PHENYLMETHYLSEMICARBAZONE] | > 500 | 2.63 | 0.94 | 42.8 | 45.5 | > 11.7 | 120 | 128 | 59.6 | > 150 | –
5 | CC(C)/C(=N\NC(N)=O)c1ccccc1 | 245 | – | – | 43.3 | – | 5.66 | – | – | – | – | –
6 | NC(=O)N/N=C\c1ccccc1 [PHENYLSEMICARBAZONE] | – | 2.93 | 1.6 | – | 69.7 | 11.3 | – | 127 | 116 | 104 | ED50 (Rattus norvegicus [11]): 22.5 mg/kg; TD50 at 1 h [12]: 254 mg/kg; TD50 at 0.25 h [13]: 204 mg/kg
7 | CC/C(=N\NC(N)=O)c1ccccc1 | 404 | – | – | 32.8 | – | 12.3 | – | – | > 100 | 128 | –
8 | NC(=O)N/N=C/C=C/c1ccccc1 [PHENYLETHENYLSEMICARBAZONE] | > 500 | 2.01 | 1.16 | 11.5 | 48.9 | > 43.5 | 98.2 | 84.7 | > 120 | – | –
9 | CCCCC/C(=N\NC(N)=O)c1ccccc1 | > 500 | – | – | 32.6 | – | > 15.3 | – | – | 363 | 230 | –
10 | CC(=NNC(N)=O)c1ccccc1 [PHENYL(METHYL)SEMICARBAZONE] | 268 | 2.34 | 1.05 | 20.2 | 35.1 | 13.2 | 82.3 | 78.5 | > 100 | 60.8 | –
11 | NC(=O)N/N=C/c1ccccc1Cl | > 500 | – | – | 38.8 | – | > 12.9 | – | – | – | – | –
12 | NC(=O)N/N=C/c1ccc(Cl)cc1Cl | > 500 | – | – | 43.1 | – | > 11.6 | – | – | – | – | –
13 | C/C(=N/N=C(\N)S)c1ccc(Cl)cc1 [P-CHLOROPHENYL(METHYL)THIOSEMICARBAZONE] | – | 0.39 | 0.34 | – | 60.4 | 7.67 | – | 69.6 | – | – | TD50 at 1 h [14]: 119 mg/kg; ED50 (Rattus norvegicus [15]): 15.5 mg/kg; TD50 at 0.25 h [13]: 23.8 mg/kg
14 | NC(=O)N/N=C/c1c(Cl)cccc1Cl | 129 | – | – | 59 | – | 2.18 | – | – | – | – | –
15 | COc1ccc(/C=N/NC(N)=O)cc1 | – | – | – | – | – | – | – | – | – | – | TD50 (Rattus norvegicus [16]): No activity
16 | NC(=O)N/N=C/c1ccc(Cl)c(Cl)c1 | > 500 | > 3.43 | – | 20.2 | 146 | > 24.8 | > 500 | > 500 | – | – | ED50 (Mus musculus [17]): > 500 mg/kg
17 | C/C(=N\N=C(/N)S)c1ccccc1 [PHENYL(METHYL)THIOSEMICARBAZONE] | 73 | – | – | 16.9 | – | 4.33 | – | – | – | – | –
18 | NC(=O)N/N=C/c1ccc(Cl)cc1 | – | 3.37 | 1.87 | 18.6 | 74.8 | > 26.9 | 252 | 135 | > 300 | 146 | TD50 at 1 h [12]: > 500 mg/kg
19 | NC(=O)N/N=C/c1cccc(Cl)c1 | – | > 5.53 | >2.82 | 24.4 | 90.4 | > 20.5 | – | 177 | – | – | ED50 (Mus musculus [18]): 200 mg/kg; TD50 at 0.25 h [19]: > 500 mg/kg; TD50 at 1 h [20]: > 500 mg/kg; ED50 (Mus musculus [21]): > 500 mg/kg
20 | NC(=S)N/N=C/c1ccccc1 [PHENYLTHIOSEMICARBAZONE] | > 200 | – | – | 12.8 | – | > 15.6 | – | – | – | – | –
